From PubChem
OXTR potentiator = human OXTR potentiators, primary screen, fluorescence, CHO-OTR cells, Fluo-8 calcium; AID 2445, 2010; activation, % at 3 µM; 0.061% of 320,000 active; Fluo-8 calcium fluorescence, potentiator mode; 0% = oxytocin EC15, 100% = EC100;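 active = activation above that plate's cutoff, the mean activation of tested compounds plus 3 SD, cut at about 6.6% in these data, passing the limit was not always enough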;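 also: 100% uses oxytocin at 75 nM as the full agonist control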
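assay system = CHO-OTR cells, human receptor | schedule = compound 6 min at room temperature before oxytocin, 100 s read | detection = Fluo-8 intracellular calcium fluorescence, ex 470-495, em 515-575 nm | evaluation = normalized max/min fluorescence ratio, % activation | control set = EC15 oxytocin alone as 0%, 75 nM oxytocin (EC100) as 100%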
V1aR counter = agonists of human V1a receptor, primary screen, counter-screen for OXTR agonist project, fluorescence, CHO-V1R cells. activation, % at 3 µM. Vasopressin V1a receptor (Homo sapiens), P37288. Fluo-8 calcium fluorescence, agonist mode; 0% DMSO, 100% 3 nM vasopressin. AID 2797, 2010. 0.25% of 320,000 active;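 active = activation above the mean activation of all tested compounds plus 3 SD, per screening run, cut at about 20% in these data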;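 also: signal is peak over basal fluorescence ratio across a 100 second FLIPR read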
OX1R antag-1 = OX1R (HCRTR1) antagonists, primary screen, fluorescence, CHO/OX1R cells, Fluo-8 calcium, orexin A; inhibition, % at 5 µM; Fluo-8 calcium fluorescence; AID 434989, 2010; Orexin/Hypocretin receptor type 1 (Homo sapiens), O43613; 0.43% of 330,000 active;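 active = inhibition above its plate's threshold, mean inhibition of all tested compounds on the plate plus 3 SD, cut at about 37% in these data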;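 also: 0% = orexin A challenge wells and 100% = SB-334867-A antagonist wells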
Target sequence (O43613 whole entry, looked up): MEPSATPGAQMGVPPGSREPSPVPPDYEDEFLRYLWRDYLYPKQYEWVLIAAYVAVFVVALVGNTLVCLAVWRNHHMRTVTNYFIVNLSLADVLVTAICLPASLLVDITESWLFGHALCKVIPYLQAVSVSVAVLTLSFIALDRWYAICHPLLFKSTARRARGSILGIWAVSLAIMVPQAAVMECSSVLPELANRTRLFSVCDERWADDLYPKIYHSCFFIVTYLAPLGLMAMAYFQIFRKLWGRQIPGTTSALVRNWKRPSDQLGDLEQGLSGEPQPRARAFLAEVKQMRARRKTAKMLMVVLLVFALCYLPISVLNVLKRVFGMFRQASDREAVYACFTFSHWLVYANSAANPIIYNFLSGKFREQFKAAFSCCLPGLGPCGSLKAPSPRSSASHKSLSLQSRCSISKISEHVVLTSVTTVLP
OXTR ag = human OXTR agonists, primary screen, fluorescence, CHO-OTR cells, Fluo-8 calcium; Oxytocin receptor (Homo sapiens), P30559; Fluo-8 calcium fluorescence; normalized: DMSO 0%, oxytocin 100%; activation, % at 3 µM; 0.32% of 320,000 active; AID 2435, 2010;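 active = activation above the mean of all tested compounds plus 3 SD, cutoff set per screening run, cut at about 20% in these data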;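 also: peak over basal fluorescence ratio from a 100 s FLIPR kinetic read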
CHO parental Ca = ATP-evoked calcium signal inhibitors, parental CHO, primary screen, counter-screen for OX1R antagonist project, cell-based, fluorescence, Fluo-8 calcium dye. parental CHO-K1, ATP-induced calcium, Fluo-8 fluorescence. inhibition, % at 5.6 µM. 0.63% of 330,000 active. AID 463079, 2010;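 active = inhibition above that plate's mean sample inhibition plus 3 SD, cut at about 26% in these data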;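 also: 0% = ATP-challenged DMSO wells and 100% = DMSO wells without ATP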
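Assay system: parental CHO cells; Read-out basis: percent inhibition of ATP-evoked calcium rise, normalized to controls; Benchmarks: ATP and no-ATP DMSO wells; Compound dosing: single nominal dose of 5.6 µM per compound; Signal: Fluo-8 calcium dye fluorescence; Also added: ATP as calcium-mobilizing challenge; Repeats: singlicate.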
OX1R antag-2 = antagonists of human orexin 1 receptor (OX1R); Orexin/Hypocretin receptor type 1 (Homo sapiens), O43613; OX1R-expressing cells, FRET antagonist read-out; inhibition, % at 6.6 µM; 1.8% of 330,000 active; AID 485270, 2010; in the data active = inhibition mostly above about 38%, no sharp cut-off; inactive = mostly below about 40%;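 also: 0% = agonist challenge alone and 100% = reference antagonist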
The depositor's hits bear a star; nt = not tested or not shown. A selection: hits, their analogues and other compounds. The true share with any hit is near 2.7%.

SMILES | OXTR potentiator | V1aR counter | OX1R antag-1 | OXTR ag | CHO parental Ca | OX1R antag-2
O=C(COc1ccccc1[N+](=O)[O-])OCC(=O)c1ccc(Br)s1 | -2 | 0 | -1 | -1 | 2 | 4
COc1ccc2c(c1)c(C(C)=O)c(C)n2CCc1ccccc1 | -8 | 2 | -9 | 4 | 6 | 20
O=S(=O)(NCc1ccc2c(c1)OCO2)c1ccc2c(c1)oc1ccccc12 | -9 | 2 | 19 | 2 | -9 | 44*
COc1cc(C(=O)Nc2ccc(Cl)c([N+](=O)[O-])c2)cc(OC)c1OC | -15 | 5 | -20 | 3 | -11 | 18
COc1ccc(NC(=O)/C=C/c2cc(Br)ccc2OC)cc1 | -11 | -1 | 36 | -2 | -22 | 83*
O=C(CSc1nnc(C2CC2)n1-c1ccccc1)N1CCCC1 | -2 | 1 | 1 | 1 | -10 | 15
C=CCn1c(-c2cccs2)nc2nc3ccccc3nc21 | 8 | -1 | -13 | -2 | -20 | 72*
O=C1c2cccc3c(N4CCCCC4)ccc(c23)C(=O)N1c1cccc(O)c1 | -13 | 40* | 56* | 33* | 56* | 7
O=C(NCCO)Nc1ccc2nc(-c3ccco3)c(-c3ccco3)nc2c1 | -1 | 2 | -116 | 1 | -8 | 100*
COc1ccc(NS(=O)(=O)c2cccc(C(=O)NCC3(N4CCOCC4)CCCCC3)c2)cc1 | -6 | 0 | -30 | -1 | -28 | 3
CN(CC(=O)N1CC(=O)N(CCc2ccccc2)C(=O)C1)S(=O)(=O)c1cccc2nsnc12 | -9 | 4 | -12 | 1 | -10 | 32
NCCCC[C@@H]1NC(=O)[C@H](CCC(=O)O)NC(=O)c2cc([N+](=O)[O-])cc(I)c2SC[C@@H](C(=O)NCC(N)=O)NC1=O | 5 | -1 | -3 | -1 | 1 | 42
CC(=O)c1ccc(NC(=S)NC(C)c2ccc(Cl)cc2Cl)cc1 (centres undefined) | -13 | 24* | 73* | 25* | 64* | 11
CCNc1c2c3c(cccc3n(C)c1=O)C(=O)c1ccccc1-2 | -35 | 181* | 89* | 140* | 69* | 30
Cn1c(=O)c2c(nc(NCc3ccco3)n2C/C=C/c2ccccc2)n(C)c1=O | -28 | 8 | 47* | 8 | 39* | 66
O=C(c1cccc(C(F)(F)F)c1)C1CCCN(C(=O)CCCN2CCCC2=O)C1 (centres undefined) | -1 | 2 | -10 | 1 | -13 | 13
O=C(O)c1ccccc1C(=O)Nc1cccc([N+](=O)[O-])c1 | 4 | 0 | -1 | 2 | -4 | 9
CC[C@]12c3[nH]c4ccc(Cl)cc4c3CCN1C(=O)[C@@H](CC(=O)NCCC1=CCCCC1)C[C@@H]2C(=O)N1CCN(C(=O)c2ccco2)CC1 | nt | nt | -12 | nt | -22 | 5
O=C(COC(=O)c1ccccc1NS(=O)(=O)c1ccc(Cl)cc1)NCc1ccccc1 | -15 | 9 | -26 | 7 | -9 | 49*
O=C(NCCO)Nc1ccc2nsnc2c1 | -6 | 2 | -2 | 1 | 0 | 39
COc1ccc(-n2ccnc(SCC(=O)NC3CCCC3)c2=O)cc1 | -10 | 1 | -7 | 0 | -6 | 45*
O=C(O)C(Cc1ccccc1)N1C(=O)c2c(Cl)c(Cl)c(Cl)c(Cl)c2C1=O (centres undefined) | -4 | -1 | -17 | 0 | -14 | 12
COc1cc(NC(=O)c2ccc3c(c2)OCO3)c2ncccc2c1 | -3 | 0 | -5 | -1 | -12 | 67*
COc1ccccc1C(=O)NCCNc1nc2cc(C)cc(C)c2cc1C#N | -4 | 0 | -11 | -2 | -31 | 41
COc1ccc(-c2[nH]c3ccccc3c2SCCNC(=O)c2cc3ccccc3oc2=O)cc1 | -5 | 1 | -16 | 1 | -9 | 42*
CCOc1ccccc1C(=O)Nc1cc(C(=O)NCC(C)C)ccc1Cl | -21 | -1 | -16 | -3 | -2 | 48*
O=C(Nc1ccccn1)c1ccc([N+](=O)[O-])o1 | -2 | 0 | -6 | 0 | -1 | 72*
